Assay results from ChEMBL document CHEMBL2177062, “Bile acid-based 1,2,4-trioxanes: synthesis and antimalarial assessment” (J Med Chem, 2012).
The source made the active and inactive calls. The calls are words filed in the database; no cut-off is given here.

What was measured:
[1] = system: Plasmodium yoelii nigeriensis; test: Antimalarial activity in multidrug-resistant Plasmodium yoelii nigeriensis infected Swiss mouse assessed as disease cure at 24 mg/kg, po two devided dose daily for 4 days by 28 day survival assay; type: functional
How it was run: (§1)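 Swiss mice of either sex (20 2 g) inoculated ip with 1 × 10⁶ MDR P. yoelii nigeriensis (chloroquine-, mefloquine-, halofantrine-resistant) parasites on day 0. Five mice per dose. Oral dosing in groundnut oil (0.1 mL per dose) from day 0 to 3, as two divided doses daily. Thin blood smears on day 4, then twice weekly to day 28. Mice without patent infection by day 28 scored cured; % protection = fraction of mice cured. β-arteether as positive control.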

[2] = system: Plasmodium yoelii nigeriensis; test: Antimalarial activity in multidrug-resistant Plasmodium yoelii nigeriensis infected Swiss mouse assessed as disease cure at 12 mg/kg, po two devided dose daily for 4 days by 28 day survival assay; type: functional, organism-based; set-up: dose 12 mg/kg; how it was run: as §1
[3] = system: Plasmodium yoelii nigeriensis; test: Antimalarial activity in multidrug-resistant Plasmodium yoelii nigeriensis infected Swiss mouse assessed as disease cure at 48 mg/kg, po two devided dose daily for 4 days by 28 day survival assay; type: functional, organism-based; set-up: dose 48 mg/kg; how it was run: as §1
[4] = system: Plasmodium yoelii nigeriensis; test: Antimalarial activity in multidrug-resistant Plasmodium yoelii nigeriensis infected Swiss mouse assessed as disease cure at 96 mg/kg, po two devided dose daily for 4 days by 28 day survival assay; type: functional; how it was run: as §1
[5] = system: Plasmodium yoelii nigeriensis; test: Antimalarial activity in multidrug-resistant Plasmodium yoelii nigeriensis infected Swiss mouse assessed as suppression of parasitaemia at 48 mg/kg, po two devided dose daily for 4 days; type: functional
How it was run: (§2)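 Swiss mice of either sex (20 2 g) inoculated ip with 1 × 10⁶ MDR P. yoelii nigeriensis parasites on day 0. Five mice per dose, given oral doses in groundnut oil from day 0 to 3, twice daily. Parasitaemia read from thin blood smears on day 4. Suppression = [(C − T)/C] × 100 versus untreated controls. 100% means no parasites seen in 50 oil-immersion fields.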

[6] = Lipophilicity, log P of the compound; type: physicochemical; conditions: octanol/water
How it was run: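 log P calculated in silico, not measured experimentally.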

[7] = system: Plasmodium yoelii nigeriensis; test: Antimalarial activity in multidrug-resistant Plasmodium yoelii nigeriensis infected Swiss mouse assessed as suppression of parasitaemia at 96 mg/kg, po two devided dose daily for 4 days; type: functional; how it was run: as §2
[8] = system: Plasmodium yoelii nigeriensis; test: Antimalarial activity in multidrug-resistant Plasmodium yoelii nigeriensis infected Swiss mouse assessed as suppression of parasitaemia at 24 mg/kg, po two devided dose daily for 4 days; type: functional; how it was run: as §2
[9] = system: Plasmodium yoelii nigeriensis; test: Antimalarial activity in multidrug-resistant Plasmodium yoelii nigeriensis infected Swiss mouse assessed as suppression of parasitaemia at 12 mg/kg, po two devided dose daily for 4 days; type: functional; how it was run: as §2

For `C=C(c1ccc(Br)cc1)[C@@H]1CO[C@@]2(CC[C@@]3(C)[C@H](CC[C@@H]4[C@@H]3CC[C@]3(C)[C@@H](O)CC[C@@H]43)C2)OO1` (relative stereo; form 2) [listing 1 of 2 here], the Activity [1] was “Active”, the Activity [2] was “inactive” and the Activity [3] was “Active”. For the same compound, the Activity [4] was “Active”.

`C=C(c1ccccc1)[C@@H]1CO[C@@]2(CC[C@@]3(C)[C@H](CC[C@@H]4[C@@H]3CC[C@]3(C)[C@@H](C(C)=O)CC[C@@H]43)C2)OO1` (relative stereo; form 2) gave an Activity [5] of 100%, an Activity [1] of 60% and a logP [6] of 7.2. The Activity ([7]; 96 mg/kg) was 100% and the Activity [8] was 100%.

`C=C(c1ccccc1)[C@@H]1CO[C@@]2(CC[C@@]3(C)[C@H](CC[C@@H]4[C@@H]3CC[C@]3(C)[C@@H](O)CC[C@@H]43)C2)OO1` (relative stereo; form 2) [listing 1 of 2 here] gave an Activity [5] of 100%, a logP [6] of 6.44 and an Activity ([7]; 96 mg/kg) of 100%. It also gave an Activity [9] of 88.7% and an Activity [8] of 100%.

In the case of `C=C(c1ccc(F)cc1)[C@@H]1CO[C@@]2(CC[C@@]3(C)[C@H](CC[C@@H]4[C@@H]3CC[C@]3(C)[C@@H](C(C)=O)CC[C@@H]43)C2)OO1` (relative stereo; form 2), the Activity ([5]; 48 mg/kg) was 100%, the Activity [1] was 60% and the logP [6] was 7.36. It also gave an Activity [7] of 100% and an Activity [8] of 100%.

For `C=C(c1ccc(F)cc1)[C@@H]1CO[C@@]2(CC[C@@]3(C)[C@H](CC[C@@H]4[C@@H]3CC[C@]3(C)[C@@H](O)CC[C@@H]43)C2)OO1` (relative stereo; form 2) [listing 1 of 2 here], the Activity [5] was 100%, the logP [6] was 6.66 and the Activity [7] was 100%. The Activity [9] was 95.48% and the Activity [8] was 100%.

For `C=C(c1ccccc1)[C@@H]1CO[C@@]2(CC[C@@]3(C)[C@H](CC[C@@H]4[C@@H]3CC[C@]3(C)[C@@H](O)CC[C@@H]43)C2)OO1` (relative stereo; form 2) [listing 2 of 2 here], the Activity [1] was “Active”, the Activity [2] was “inactive” and the Activity [3] was “Active”. The Activity [4] was “Active”.

In the case of `C=C(c1ccc(Br)cc1)[C@@H]1CO[C@@]2(CC[C@@]3(C)[C@H](CC[C@@H]4[C@@H]3CC[C@]3(C)[C@@H](C(C)=O)CC[C@@H]43)C2)OO1` (relative stereo; form 1) [listing 1 of 2 here], the Activity [1] was “inactive”, the Activity [3] was “inactive” and the Activity [4] was “Active”.

With `C=C(c1ccc(Br)cc1)[C@@H]1CO[C@@]2(CC[C@@]3(C)[C@H](CC[C@@H]4[C@@H]3CC[C@]3(C)[C@@H](O)CC[C@@H]43)C2)OO1` (relative stereo; form 2) [listing 2 of 2 here] the Activity [5] was 100%, the logP [6] was 7.27 and the Activity ([7]; 96 mg/kg) was 100%. For the same compound, the Activity [9] was 44.5% and the Activity [8] was 100%.

`C=C(c1ccc(Cl)cc1)[C@@H]1CO[C@@]2(CC[C@@]3(C)[C@H](CC[C@@H]4[C@@H]3CC[C@]3(C)[C@@H](C(C)=O)CC[C@@H]43)C2)OO1` (relative stereo; form 2) gave an Activity [5] of 100%, an Activity [1] of 60% and a logP [6] of 7.76. For the same compound, the Activity ([7]; 96 mg/kg) was 100% and the Activity [8] was 100%.

For `C=C(c1ccc(F)cc1)[C@@H]1CO[C@@]2(CC[C@@]3(C)[C@H](CC[C@@H]4[C@@H]3CC[C@]3(C)[C@@H](C(C)=O)CC[C@@H]43)C2)OO1` (relative stereo; form 1), the Activity ([5]; 48 mg/kg) was 88.03%.

In the case of `C=C(c1ccc(Br)cc1)[C@@H]1CO[C@@]2(CC[C@@]3(C)[C@H](CC[C@@H]4[C@@H]3CC[C@]3(C)[C@@H](C(C)=O)CC[C@@H]43)C2)OO1` (relative stereo; form 1) [listing 2 of 2 here], the Activity [5] was 100%, the logP [6] was 8.03 and the Activity ([7]; 96 mg/kg) was 100%. The Activity [8] was 100%.

In the case of `C=C(c1ccc(F)cc1)[C@@H]1CO[C@@]2(CC[C@@]3(C)[C@H](CC[C@@H]4[C@@H]3CC[C@]3(C)[C@@H](O)CC[C@@H]43)C2)OO1` (relative stereo; form 2) [listing 2 of 2 here], the Activity [1] was “Active”, the Activity [2] was “inactive” and the Activity [3] was “Active”. For the same compound, the Activity [4] was “Active”.

For `CCO[C@H]1O[C@@H]2O[C@@]3(C)CC[C@H]4[C@H](C)CC[C@@H]([C@H]1C)[C@@]24OO3` [ARTEMOTIL], the Activity [5] was 100%, the Activity [1] was 20% and the Activity [3] was “Active”. The Activity [8] was 100%.
